Active and inactive are the calls of the source. No cut-off for these calls is given here.
Columns and labels:
[1] = biological target: Ribosomal protein S6 kinase alpha-1 (Homo sapiens) (UniProt Q15418); experiment: Binding affinity to RPS6KA1 in human NCI-H358 cells at 1 uM by mass spectrometry based pull down assay; format: cell-based
[2] = biological target: Medium-chain specific acyl-CoA dehydrogenase, mitochondrial (Homo sapiens) (UniProt P11310); experiment: Binding affinity to ACADM in human NCI-H358 cells at 1 uM by mass spectrometry based pull down assay; format: cell-based
Medium-chain specific acyl-CoA dehydrogenase, mitochondrial (Homo sapiens), sequence (P11310 whole entry): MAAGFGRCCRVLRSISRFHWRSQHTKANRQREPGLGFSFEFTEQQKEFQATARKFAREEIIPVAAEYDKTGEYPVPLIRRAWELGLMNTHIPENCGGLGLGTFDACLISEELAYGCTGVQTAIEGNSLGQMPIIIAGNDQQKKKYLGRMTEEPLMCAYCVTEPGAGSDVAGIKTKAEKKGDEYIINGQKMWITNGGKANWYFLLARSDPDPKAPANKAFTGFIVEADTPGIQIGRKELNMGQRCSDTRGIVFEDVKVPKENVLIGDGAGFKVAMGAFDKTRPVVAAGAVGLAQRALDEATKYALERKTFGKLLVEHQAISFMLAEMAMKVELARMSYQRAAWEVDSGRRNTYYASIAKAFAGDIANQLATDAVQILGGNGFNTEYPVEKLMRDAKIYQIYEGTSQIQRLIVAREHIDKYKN
In short: (§1)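 NCI-H23 or NCI-H358 cells were grown and lysed. Lysates were incubated overnight at 4 °C with 1 μM biotinylated covalent probe or DMSO, then pulled down on streptavidin beads. Proteins were run on polyacrylamide gels and stained with Coomassie. Bands were excised, digested and identified by mass spectrometry.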

[3] = biological target: Inosine-5'-monophosphate dehydrogenase 2 (Homo sapiens) (UniProt P12268); experiment: Binding affinity to IMPDH2 in human NCI-H358 cells at 1 uM by mass spectrometry based pull down assay; format: cell-based
Inosine-5'-monophosphate dehydrogenase 2 (Homo sapiens), sequence (P12268 2-514 limits assumed): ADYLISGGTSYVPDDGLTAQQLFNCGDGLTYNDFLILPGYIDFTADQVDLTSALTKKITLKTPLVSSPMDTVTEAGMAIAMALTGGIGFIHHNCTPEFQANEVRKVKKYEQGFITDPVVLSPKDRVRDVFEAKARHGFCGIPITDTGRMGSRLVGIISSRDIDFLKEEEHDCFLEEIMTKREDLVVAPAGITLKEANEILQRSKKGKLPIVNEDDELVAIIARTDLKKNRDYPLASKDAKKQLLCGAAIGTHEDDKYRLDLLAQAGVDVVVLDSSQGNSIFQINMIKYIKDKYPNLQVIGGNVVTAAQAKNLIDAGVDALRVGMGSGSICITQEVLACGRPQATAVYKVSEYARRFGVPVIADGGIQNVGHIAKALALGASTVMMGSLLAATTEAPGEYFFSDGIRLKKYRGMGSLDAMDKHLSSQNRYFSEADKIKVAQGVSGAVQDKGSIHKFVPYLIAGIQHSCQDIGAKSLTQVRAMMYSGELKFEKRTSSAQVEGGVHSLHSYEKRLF

[4] = biological target: Sequestosome-1 (Homo sapiens) (UniProt Q13501); experiment: Binding affinity to SQSTM1 in human NCI-H358 cells at 1 uM by mass spectrometry based pull down assay; format: cell-based
[5] = biological target: Peroxiredoxin-4 (Homo sapiens) (UniProt Q13162); experiment: Binding affinity to PRDX4 in human NCI-H358 cells at 1 uM by mass spectrometry based pull down assay; format: cell-based
Peroxiredoxin-4 (Homo sapiens), sequence (Q13162 whole entry): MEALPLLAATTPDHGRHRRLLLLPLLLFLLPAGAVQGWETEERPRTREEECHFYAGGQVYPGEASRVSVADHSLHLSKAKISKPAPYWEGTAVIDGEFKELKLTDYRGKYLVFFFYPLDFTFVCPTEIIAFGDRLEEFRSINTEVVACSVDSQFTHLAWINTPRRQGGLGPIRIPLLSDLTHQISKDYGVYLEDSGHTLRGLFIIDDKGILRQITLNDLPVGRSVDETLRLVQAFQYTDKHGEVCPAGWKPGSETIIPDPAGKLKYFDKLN

[6] = biological target: Calcyclin-binding protein (Homo sapiens) (UniProt Q9HB71); experiment: Binding affinity to CACYBP in human NCI-H358 cells at 1 uM by mass spectrometry based pull down assay; format: cell-based
Calcyclin-binding protein (Homo sapiens), sequence (Q9HB71 whole entry): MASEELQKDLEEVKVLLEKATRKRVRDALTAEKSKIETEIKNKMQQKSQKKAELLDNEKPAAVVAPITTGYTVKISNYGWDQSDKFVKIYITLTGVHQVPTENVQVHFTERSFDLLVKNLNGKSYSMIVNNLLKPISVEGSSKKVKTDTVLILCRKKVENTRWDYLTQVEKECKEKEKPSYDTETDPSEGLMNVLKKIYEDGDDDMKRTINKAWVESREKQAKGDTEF

[7] = biological target: Jupiter microtubule associated homolog 2 (Homo sapiens) (UniProt Q9H910); experiment: Binding affinity to HN1L in human NCI-H358 cells at 1 uM by mass spectrometry based pull down assay; format: cell-based
Jupiter microtubule associated homolog 2 (Homo sapiens), sequence (Q9H910 whole entry): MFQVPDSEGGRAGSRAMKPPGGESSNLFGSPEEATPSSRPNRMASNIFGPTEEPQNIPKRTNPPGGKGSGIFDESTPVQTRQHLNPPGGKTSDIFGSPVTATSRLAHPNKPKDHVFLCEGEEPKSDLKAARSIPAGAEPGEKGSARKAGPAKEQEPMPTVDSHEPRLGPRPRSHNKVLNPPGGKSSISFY

[8] = biological target: Ubiquitin-associated protein 2-like (Homo sapiens) (UniProt Q14157); experiment: Binding affinity to UBAP2L in human NCI-H358 cells at 1 uM by mass spectrometry based pull down assay; format: cell-based
[9] = biological target: N-acetyl-D-glucosamine kinase (Homo sapiens) (UniProt Q9UJ70); experiment: Binding affinity to NAGK in human NCI-H23 cells at 1 uM by mass spectrometry based pull down assay; format: cell-based
N-acetyl-D-glucosamine kinase (Homo sapiens), sequence (Q9UJ70 whole entry): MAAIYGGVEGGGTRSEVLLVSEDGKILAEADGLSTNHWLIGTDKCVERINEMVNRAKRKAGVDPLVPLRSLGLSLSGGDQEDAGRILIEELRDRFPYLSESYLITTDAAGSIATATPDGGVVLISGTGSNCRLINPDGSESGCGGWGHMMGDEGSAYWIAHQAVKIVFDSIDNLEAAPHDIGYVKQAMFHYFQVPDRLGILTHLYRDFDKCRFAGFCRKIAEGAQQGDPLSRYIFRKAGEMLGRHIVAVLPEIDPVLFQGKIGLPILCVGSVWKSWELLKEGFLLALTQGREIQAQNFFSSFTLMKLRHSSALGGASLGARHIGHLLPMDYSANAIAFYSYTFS

[10] = biological target: T1, Dual specificity mitogen-activated protein kinase kinase 5 (Homo sapiens) (UniProt Q13163); experiment: Binding affinity to MAP2K5 in human NCI-H358 cells at 1 uM by mass spectrometry based pull down assay; format: cell-based
T1 sequence (whole entry): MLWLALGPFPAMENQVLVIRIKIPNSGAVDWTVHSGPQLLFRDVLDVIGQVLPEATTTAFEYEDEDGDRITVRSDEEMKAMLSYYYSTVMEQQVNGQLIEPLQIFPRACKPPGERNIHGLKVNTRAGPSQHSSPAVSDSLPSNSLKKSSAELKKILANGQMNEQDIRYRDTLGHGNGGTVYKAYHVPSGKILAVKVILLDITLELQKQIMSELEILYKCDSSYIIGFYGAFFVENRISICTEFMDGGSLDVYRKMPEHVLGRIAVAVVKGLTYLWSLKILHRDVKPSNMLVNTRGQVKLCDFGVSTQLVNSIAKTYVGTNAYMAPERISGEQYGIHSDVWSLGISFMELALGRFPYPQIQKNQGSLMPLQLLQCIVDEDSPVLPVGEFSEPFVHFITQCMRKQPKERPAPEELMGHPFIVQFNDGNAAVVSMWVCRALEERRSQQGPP

[11] = biological target: Alpha-2-HS-glycoprotein (Homo sapiens) (UniProt P02765); experiment: Binding affinity to AHSG in human NCI-H358 cells at 1 uM by mass spectrometry based pull down assay; format: cell-based; in short: as §1
Alpha-2-HS-glycoprotein (Homo sapiens), sequence (P02765 whole entry): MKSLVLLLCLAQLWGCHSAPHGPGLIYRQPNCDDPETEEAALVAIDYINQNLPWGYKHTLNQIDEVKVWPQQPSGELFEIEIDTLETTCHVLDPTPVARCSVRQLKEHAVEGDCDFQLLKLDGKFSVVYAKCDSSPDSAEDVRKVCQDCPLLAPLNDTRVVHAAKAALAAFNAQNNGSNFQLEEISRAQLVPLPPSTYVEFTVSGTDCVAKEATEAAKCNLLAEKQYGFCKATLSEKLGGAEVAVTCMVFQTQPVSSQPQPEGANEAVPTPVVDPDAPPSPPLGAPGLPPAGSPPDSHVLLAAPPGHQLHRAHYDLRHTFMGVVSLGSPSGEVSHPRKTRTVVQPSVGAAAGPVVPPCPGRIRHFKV

[12] = biological target: Actin-related protein 3 (Homo sapiens) (UniProt P61158); experiment: Binding affinity to ACTR3 in human NCI-H358 cells at 1 uM by mass spectrometry based pull down assay; format: cell-based; in short: as §1
[13] = biological target: Methylosome protein WDR77 (Homo sapiens) (UniProt Q9BQA1); experiment: Binding affinity to WDR77 in human NCI-H23 cells at 1 uM by mass spectrometry based pull down assay; format: cell-based
Methylosome protein WDR77 (Homo sapiens), sequence (Q9BQA1 whole entry): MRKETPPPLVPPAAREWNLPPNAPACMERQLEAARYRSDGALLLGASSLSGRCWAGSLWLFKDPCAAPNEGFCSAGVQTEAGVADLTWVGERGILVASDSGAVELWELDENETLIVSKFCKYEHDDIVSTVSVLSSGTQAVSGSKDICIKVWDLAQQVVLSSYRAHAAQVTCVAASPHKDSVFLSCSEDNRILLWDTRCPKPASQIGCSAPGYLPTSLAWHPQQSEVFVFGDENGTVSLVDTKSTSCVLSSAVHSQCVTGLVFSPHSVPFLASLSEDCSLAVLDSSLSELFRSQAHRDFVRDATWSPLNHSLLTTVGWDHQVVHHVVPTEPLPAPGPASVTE

[14] = biological target: Thioredoxin reductase 1, cytoplasmic (Homo sapiens) (UniProt Q16881); experiment: Binding affinity to TXNRD1 in human NCI-H23 cells at 1 uM by mass spectrometry based pull down assay; format: cell-based
[15] = biological target: Mitotic interactor and substrate of PLK1 (Homo sapiens) (UniProt Q8IVT2); experiment: Binding affinity to MISP in human NCI-H358 cells at 1 uM by mass spectrometry based pull down assay; format: cell-based
Mitotic interactor and substrate of PLK1 (Homo sapiens), sequence (Q8IVT2 whole entry): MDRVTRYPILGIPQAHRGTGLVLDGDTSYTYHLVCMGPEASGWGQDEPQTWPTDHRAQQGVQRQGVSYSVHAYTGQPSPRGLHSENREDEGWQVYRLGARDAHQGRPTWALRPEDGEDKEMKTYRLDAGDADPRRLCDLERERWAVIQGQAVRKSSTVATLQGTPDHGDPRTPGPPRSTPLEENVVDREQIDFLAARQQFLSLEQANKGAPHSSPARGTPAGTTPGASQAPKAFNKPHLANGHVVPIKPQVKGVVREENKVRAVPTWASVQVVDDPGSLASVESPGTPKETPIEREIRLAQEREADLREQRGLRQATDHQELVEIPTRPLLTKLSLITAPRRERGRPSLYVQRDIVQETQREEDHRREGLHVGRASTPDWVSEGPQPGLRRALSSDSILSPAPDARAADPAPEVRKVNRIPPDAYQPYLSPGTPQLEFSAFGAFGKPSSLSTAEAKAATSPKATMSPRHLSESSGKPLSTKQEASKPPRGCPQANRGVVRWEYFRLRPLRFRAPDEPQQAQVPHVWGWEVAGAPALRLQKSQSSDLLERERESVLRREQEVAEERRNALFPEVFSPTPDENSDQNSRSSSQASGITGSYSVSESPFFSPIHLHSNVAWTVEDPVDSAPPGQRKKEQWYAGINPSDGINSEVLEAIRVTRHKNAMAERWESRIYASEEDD

[16] = biological target: Interleukin-1 receptor-associated kinase 1 (Homo sapiens) (UniProt P51617); experiment: Binding affinity to IRAK1 in human NCI-H23 cells at 1 uM by mass spectrometry based pull down assay; format: cell-based
[17] = biological target: Uracil-DNA glycosylase (Homo sapiens) (UniProt P13051); experiment: Binding affinity to UNG in human NCI-H358 cells at 1 uM by mass spectrometry based pull down assay; format: cell-based
Uracil-DNA glycosylase (Homo sapiens), sequence (P13051 whole entry): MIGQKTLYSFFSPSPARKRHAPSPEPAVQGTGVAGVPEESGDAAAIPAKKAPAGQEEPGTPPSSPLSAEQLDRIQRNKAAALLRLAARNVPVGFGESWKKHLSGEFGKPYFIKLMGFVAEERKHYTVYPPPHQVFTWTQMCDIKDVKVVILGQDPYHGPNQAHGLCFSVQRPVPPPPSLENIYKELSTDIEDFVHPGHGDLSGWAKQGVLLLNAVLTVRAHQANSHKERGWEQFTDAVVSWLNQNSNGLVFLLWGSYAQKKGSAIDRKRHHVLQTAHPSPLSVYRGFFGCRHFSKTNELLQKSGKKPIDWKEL

[18] = biological target: COP9 signalosome complex subunit 8 (Homo sapiens) (UniProt Q99627); experiment: Binding affinity to COPS8 in human NCI-H358 cells at 1 uM by mass spectrometry based pull down assay; format: cell-based
COP9 signalosome complex subunit 8 (Homo sapiens), sequence (Q99627 whole entry, one chain of several): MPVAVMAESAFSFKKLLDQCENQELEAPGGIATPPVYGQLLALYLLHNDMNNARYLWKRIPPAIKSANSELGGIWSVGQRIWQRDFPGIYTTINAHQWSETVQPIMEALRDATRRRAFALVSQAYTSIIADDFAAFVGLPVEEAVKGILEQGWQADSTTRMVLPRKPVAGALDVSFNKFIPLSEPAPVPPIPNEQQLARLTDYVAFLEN

[19] = biological target: HCLS1-associated protein X-1 (Homo sapiens) (UniProt O00165); experiment: Binding affinity to HAX1 in human NCI-H23 cells at 1 uM by mass spectrometry based pull down assay; format: cell-based
HCLS1-associated protein X-1 (Homo sapiens), sequence (O00165 whole entry): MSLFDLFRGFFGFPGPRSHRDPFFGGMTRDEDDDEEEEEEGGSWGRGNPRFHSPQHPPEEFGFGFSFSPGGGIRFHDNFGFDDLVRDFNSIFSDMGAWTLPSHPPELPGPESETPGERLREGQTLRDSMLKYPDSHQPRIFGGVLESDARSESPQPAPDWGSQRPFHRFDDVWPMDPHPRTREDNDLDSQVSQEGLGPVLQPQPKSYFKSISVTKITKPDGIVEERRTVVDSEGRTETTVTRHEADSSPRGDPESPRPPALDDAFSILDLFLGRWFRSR

[20] = biological target: RuvB-like 2 (Homo sapiens) (UniProt Q9Y230); experiment: Binding affinity to RUVBL2 in human NCI-H23 cells at 1 uM by mass spectrometry based pull down assay; format: cell-based
RuvB-like 2 (Homo sapiens), sequence (Q9Y230 whole entry): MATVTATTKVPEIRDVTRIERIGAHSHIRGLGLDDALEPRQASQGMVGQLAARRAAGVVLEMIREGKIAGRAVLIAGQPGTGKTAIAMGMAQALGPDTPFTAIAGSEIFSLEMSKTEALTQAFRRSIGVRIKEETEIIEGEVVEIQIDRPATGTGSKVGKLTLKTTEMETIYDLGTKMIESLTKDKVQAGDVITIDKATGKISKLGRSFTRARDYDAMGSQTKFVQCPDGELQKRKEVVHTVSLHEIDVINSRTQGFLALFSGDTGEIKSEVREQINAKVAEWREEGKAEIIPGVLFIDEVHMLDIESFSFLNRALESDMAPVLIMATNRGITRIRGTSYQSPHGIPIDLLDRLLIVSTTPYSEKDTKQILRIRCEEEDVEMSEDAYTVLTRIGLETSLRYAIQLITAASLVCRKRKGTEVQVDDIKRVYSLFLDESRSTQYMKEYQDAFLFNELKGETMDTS

[21] = biological target: Glutamate--cysteine ligase regulatory subunit (Homo sapiens) (UniProt P48507); experiment: Binding affinity to GCLM in human NCI-H23 cells at 1 uM by mass spectrometry based pull down assay; format: cell-based
Glutamate--cysteine ligase regulatory subunit (Homo sapiens), sequence (P48507 whole entry, the tested form may be a part): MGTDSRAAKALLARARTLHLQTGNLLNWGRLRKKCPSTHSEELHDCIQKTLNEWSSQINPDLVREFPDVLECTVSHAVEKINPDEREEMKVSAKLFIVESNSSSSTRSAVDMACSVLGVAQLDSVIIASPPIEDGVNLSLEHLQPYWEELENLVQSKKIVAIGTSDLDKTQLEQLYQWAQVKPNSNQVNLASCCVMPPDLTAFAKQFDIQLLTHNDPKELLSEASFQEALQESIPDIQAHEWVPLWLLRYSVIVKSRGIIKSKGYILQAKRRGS

[22] = biological target: T2, Dual specificity mitogen-activated protein kinase kinase 4 (Homo sapiens) (UniProt P45985); experiment: Inhibition of human MEK4 (84 to 399 residues) expressed in mammalian expression system assessed as enzyme activity at 1 uM by KINOMEScan assay relative to control; parameters: scale not given: the % may be the effect or the level left
T2 sequence (whole entry): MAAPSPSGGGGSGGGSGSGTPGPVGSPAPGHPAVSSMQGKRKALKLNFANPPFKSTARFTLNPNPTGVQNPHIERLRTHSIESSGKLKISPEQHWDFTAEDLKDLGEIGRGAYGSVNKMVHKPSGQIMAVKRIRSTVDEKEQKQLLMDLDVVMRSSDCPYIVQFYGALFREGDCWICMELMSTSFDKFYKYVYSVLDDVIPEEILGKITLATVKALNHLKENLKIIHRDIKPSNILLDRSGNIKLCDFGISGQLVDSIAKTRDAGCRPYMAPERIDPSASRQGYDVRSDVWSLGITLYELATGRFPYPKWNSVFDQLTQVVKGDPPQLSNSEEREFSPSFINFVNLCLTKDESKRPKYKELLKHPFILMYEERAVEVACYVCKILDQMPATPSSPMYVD
In short: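 In vitro ATP-site competition binding assay across a panel of 456 kinases, with compound tested at 1 and 10 μM.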

BaF3 = experiment: Antiproliferative activity against mouse BA/F3 cells harboring KRAS G12D mutant after 72 hrs by CellTiter-Glo assay; format: functional, cell-based; settings: BaF3, 72 h

C=CC(=O)Nc1ccccc1Nc1nc(Nc2ccc(N3CCN(CCOCCOCCOCCNC(=O)CCCC[C@@H]4SC[C@@H]5NC(=O)N[C@@H]54)CC3)cc2)ncc1Cl
Activity [1]: Active
Activity [2]: Active
Activity [3]: Active
Activity [4]: Active
Activity [5]: Active
Activity [6]: Active
Activity [7]: Active
Activity [8]: Active
Activity [9]: Active
Activity [10]: Active
Activity [11]: Active
Activity [12]: Active
Activity [13]: Active
Activity [14]: Active
Activity [15]: Active
Activity [16]: Active
Activity [17]: Active
Activity [18]: Active
Activity [19]: Active
Activity [20]: Active
Activity [21]: Active

COc1cc(O)c2c(c1)/C=C/C[C@H](O)[C@H](O)C(=O)/C=C\C[C@H](C)OC2=O
Activity [22]: 19%
IC50 (BaF3): 4 nM
